Data on 38 compounds can be found in ChEMBL document CHEMBL4480367 (Medchemcomm, 2019).

The nature of data set [1]: Cytotoxicity against MDCK cells assessed as reduction in cell viability after 24 hrs by MTT assay. In kind it is cell-based, Canis lupus familiaris. As to conditions: dog. Put shortly: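 MDCK cells were seeded at 2 × 10^4 per well and treated next day with graded concentrations in DMEM for 24 h. MTT (5 mg mL−1 solution) was added for 4 h at 37 °C, cells were lysed for 3 h, and A575 was read. CC50 is the concentration inhibiting cell growth by 50% versus control cultures.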
(Tetrazolium assays rely on reduction of a dye to a coloured formazan, in cell work by metabolically active cells.)

For data set [2], the system named is Saccharomyces cerevisiae. As to the kind of experiment: Toxicity against yeast assessed as reduction in cell viability. In kind it is organism-based. Put shortly: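 Control yeast strain carrying empty plasmid, induced in 2% galactose SC medium (pH 6.5) lacking leucine, with compounds at graded concentrations for 46–48 h at 30 °C. A600 was read. Toxicity value is the concentration inhibiting proliferation by 50%.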

For data set [3], the target named is Matrix protein 2 (UniProt P0DOF8). As to the kind of experiment: Inhibition of wild type Influenza A virus (A/chicken/Hubei/327/2004(H5N1)) M2 expressed in yeast cells after 46 to 48 hrs. In kind it is cell-based. Put shortly: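 Yeast growth-restoration assay. Yeast carried the M2 coding sequence under the GAL1 promoter, grown in glucose SC medium (pH 6.5) lacking leucine, then washed and resuspended to A600 0.01 in 2% galactose SC medium. Compounds were added at graded concentrations; plates were incubated at 30 °C for 46–48 h and A600 was read. Hits were retested in triplicate for EC50.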

Data set [4] deals with Influenza A virus. The data set is described as follows: Antiviral activity against Influenza A virus H5N1. In kind it is functional, organism-based.
In data set [5] the test system is Influenza A virus. The data set is described as follows: Antiviral activity against Influenza A virus (H1N1). In kind it is functional, organism-based.
The subject of data set [6] is Influenza A virus. As to the kind of experiment: Antiviral activity against amantadine-sensitive Influenza A virus (A/chicken/Hubei/327/2004(H5N1)) infected in MDCK cells assessed as reduction in early stage viral replication by measuring viral titer at 1.9 uM measured after 12 hrs by crystal violet staining-based plaque reduction assay during time-of-addition assay. In kind it is functional, organism-based. (In general: In a plaque reduction assay, fewer plaques than in the control indicate reduced infectivity or spread.)

The subject of data set [7] is Influenza A virus. As to the kind of experiment: Antiviral activity against amantadine-sensitive Influenza A virus (A/chicken/Hubei/327/2004(H5N1)) infected in MDCK cells assessed as reduction in early stage viral replication by measuring viral titer at 4 uM measured after 12 hrs by crystal violet staining-based plaque reduction assay during time-of-addition assay. In kind it is functional, organism-based.

In data set [8] the test system is Influenza A virus. The data set is described as follows: Antiviral activity against amantadine-sensitive Influenza A virus (A/chicken/Hubei/327/2004(H5N1)) infected in MDCK cells assessed as reduction in early stage viral replication by measuring viral titer at 1.7 uM measured after 12 hrs by crystal violet staining-based plaque reduction assay during time-of-addition assay. In kind it is functional, organism-based.

Activity calls are given as the source filed them. The calls are words filed in the database; no cut-off is given here.

Sequence of Matrix protein 2 (P0DOF8 whole entry): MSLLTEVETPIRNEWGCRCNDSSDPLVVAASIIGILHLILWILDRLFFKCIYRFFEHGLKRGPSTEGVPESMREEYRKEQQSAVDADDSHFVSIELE

`O=[N+]([O-])c1ccc(S(=O)(=O)NCc2cccs2)cc1`: the CC50 (as a rule, the concentration giving 50% cytotoxicity) at 24 h in data set [1] was found to be 133 µM. The Activity in data set [2] is 157.5 µM.
With `O=S(=O)(NCc1cc2ccccc2s1)c1ccccc1F`, in data set [3], the EC50 (usually the concentration needed to bring the measured effect to its halfway point) is given as “Not Active”. Moreover, in data set [2], the Activity is above 180.5 µM.
On to `O=S(=O)(NCc1csc2ccccc12)c1ccccc1F`, for which, in data set [3], the EC50 entry is reported as “Not Active”. For the same compound, the Activity in data set [2] stood at 59.1 µM.
As for `O=[N+]([O-])c1ccc(S(=O)(=O)NCc2ccoc2)cc1`, in data set [1], the 50% cytotoxic concentration (CC50) at 24 h is above 236 µM. Also, the Activity in data set [2] was above 237.4 µM.
Regarding `O=[N+]([O-])c1ccc(S(=O)(=O)NCc2ccsc2)cc1`, the CC50 at 24 h in data set [1] is 139 µM. Moreover, the Activity in data set [2] is above 224.6 µM.
`Cc1cc(CNS(=O)(=O)c2ccc(Br)cc2)c(C)o1`: the CC50 at 24 h in data set [1] is 29.6 µM. For the same compound, the Activity in data set [2] was determined as 72.6 µM.
Turning to `O=S(=O)(NCc1cc2ccccc2s1)c1ccc(Cl)cc1`, in data set [3], the EC50 entry was “Not Active”. The Activity in data set [2] is above 198.3 µM.
Regarding `Cc1ccc(S(=O)(=O)NCc2csc3ccccc23)cc1`, in data set [1], the CC50 at 24 h was above 210 µM. Also, the Activity in data set [2] is above 211.08 µM.
With `O=S(=O)(NCc1cc2ccccc2s1)c1ccc(Br)cc1`, the EC50 result in data set [3] is recorded as “Not Active”. Moreover, the CC50 at 24 h in data set [1] was above 174 µM. For the same compound, in data set [2], the Activity was above 176.2 µM.
Turning to `Cc1cc(CNS(=O)(=O)c2ccc(Cl)cc2)c(C)s1`, the CC50 at 24 h in data set [1] was found to be 52.9 µM. Moreover, the Activity in data set [2] was determined as 114.1 µM.
Regarding `CCOC(=O)C1=C[C@@H](OC(CC)CC)[C@H](NC(C)=O)[C@@H](N)C1.O=P(O)(O)O` [OSELTAMIVIR PHOSPHATE], in data set [3], the EC50 result is recorded as “Not Active”. Besides, in data set [1], the CC50 at 24 h is above 163 µM. Moreover, the Activity in data set [2] was above 214.5 µM.
`O=S(=O)(NCc1csc2ccccc12)c1ccc(Br)cc1`: the CC50 at 24 h in data set [1] came out at 87.1 µM. Also, the Activity in data set [2] is 134.1 µM.
In the case of `Cc1cc(CNS(=O)(=O)c2ccc(C#N)cc2)c(C)s1`, the CC50 at 24 h in data set [1] was above 218 µM. Besides, the Activity in data set [2] is above 218.7 µM.
Turning to `O=S(=O)(NCc1cc2ccccc2s1)c1ccc(F)cc1`, in data set [3], the EC50 result is reported as “Not Active”. The Activity in data set [2] is above 208.5 µM.
In data set [4], `Cc1cc(C(=O)NCCSCc2ccc([N+](=O)[O-])cc2)c(C)o1` came in with an EC50 of 1.25 µM. This lies in the single-digit micromolar range.
In the case of `Cc1cc(CNS(=O)(=O)c2ccc(F)cc2)c(C)s1`, the EC50 entry in data set [3] is listed as “Not Active”. Also, the Activity in data set [2] came out at 120.2 µM.
On to `N#Cc1ccc(S(=O)(=O)NCc2csc3ccccc23)cc1`, for which, in data set [1], the CC50 at 24 h came out at 122 µM. For the same compound, the Activity in data set [2] was above 204 µM.
As for `Cc1cc(CNS(=O)(=O)c2ccc(F)cc2)c(C)o1`, the CC50 at 24 h in data set [1] amounted to 138 µM. In data set [2], the Activity was above 236.5 µM.
`N#Cc1ccc(S(=O)(=O)NCc2cc3ccccc3s2)cc1`: the EC50 entry in data set [3] was “Not Active”. Also, in data set [2], the Activity is above 204 µM.
On to `O=S(=O)(NCc1csc2ccccc12)c1ccc(Cl)cc1`, for which the CC50 at 24 h in data set [1] was determined as 69.6 µM. Further, the Activity in data set [2] turned out to be 121.4 µM.
As to `O=S(=O)(NCc1csc2ccccc12)c1cccc(F)c1`, in data set [3], the EC50 entry is on record as “Not Active”. Besides, the Activity in data set [2] is above 208.5 µM.
Consider `CC1CC2=C(NC(=O)NC2c2ccc(O)c(Br)c2)c2ccccc21` (stereo not drawn), for which the EC50 in data set [4] and in data set [5] was 0.032 µM throughout.
With `O=[N+]([O-])c1ccc(S(=O)(=O)NCc2csc3ccccc23)cc1`, in data set [1], the CC50 at 24 h is above 191 µM. Also, the Activity in data set [2] is above 192.3 µM.
As for `Cc1ccc(S(=O)(=O)NCc2cc3ccccc3s2)cc1`, the EC50 result in data set [3] is on record as “Not Active”. In addition, the CC50 at 24 h in data set [1] was above 210 µM. Also, the Activity in data set [2] was above 211.08 µM.
Regarding `CC(=O)c1ccc(S(=O)(=O)NCc2csc3ccccc23)cc1`, in data set [1], the CC50 at 24 h is above 193 µM. Also, the Activity in data set [2] was above 194 µM.
Taken in the same sequence, the figures for `Cc1cc(CNS(=O)(=O)c2ccc(Cl)cc2)c(C)o1` were 55.7 µM and 123.43 µM.
With `O=S(=O)(NCc1cc2ccccc2s1)c1ccc(C(F)(F)F)cc1`, the EC50 result in data set [3] is “Not Active”. In addition, the CC50 at 24 h in data set [1] was above 180 µM. Moreover, the Activity in data set [2] was above 180.4 µM.
Turning to `Cc1cc(CNS(=O)(=O)c2ccc(C#N)cc2)c(C)o1`, in data set [1], the CC50 at 24 h came out at 105 µM. Further, the Activity in data set [2] is 168.8 µM.
For `O=[N+]([O-])c1ccc(S(=O)(=O)NCc2ccc(Cl)s2)cc1`, the EC50 result in data set [3] is recorded as “Not Active”. In data set [1], the CC50 at 24 h stood at 128 µM. For the same compound, the Activity in data set [2] is above 201.3 µM.
`O=S(=O)(NCc1csc2ccccc12)c1ccc(F)cc1`: in data set [1], the CC50 at 24 h came to 98.6 µM. Besides, the Activity in data set [2] came out at 133.8 µM.
The matching figures for `Cc1cc(CNS(=O)(=O)c2ccc([N+](=O)[O-])cc2)c(C)o1`: above 152 µM and above 215.9 µM.
In the case of `Cc1cc(CNS(=O)(=O)c2ccc(Br)cc2)c(C)s1`, the CC50 at 24 h in data set [1] amounted to 56.4 µM. The outcome in data set [6] was Active. In data set [2], the Activity turned out to be 133.2 µM.
Take `NC(=O)c1nc(F)cnc1O`: the outcome in data set [7] was Active.
In the case of `NC12CC3CC(CC(C3)C1)C2` [AMANTADINE], in data set [8], the result was Active. In addition, in data set [1], the CC50 at 24 h was above 100 µM. Further, the Activity in data set [2] is above 443 µM.
As for `O=S(=O)(NCc1csc2ccccc12)c1ccc(C(F)(F)F)cc1`, in data set [3], the EC50 result was “Not Active”. Moreover, in data set [1], the CC50 at 24 h amounted to 94.8 µM. Besides, the Activity in data set [2] was above 180.4 µM.
With `O=S(=O)(NCc1cc2ccccc2s1)c1cccc(F)c1`, the EC50 entry in data set [3] is “Not Active”. For the same compound, in data set [2], the Activity was above 180.5 µM.
`Cc1cc(CNS(=O)(=O)c2ccc([N+](=O)[O-])cc2)c(C)s1`: the CC50 at 24 h in data set [1] was above 204 µM. Moreover, the Activity in data set [2] was above 205.3 µM.
With `O=[N+]([O-])c1ccc(S(=O)(=O)NCc2cc3ccccc3s2)cc1`, the EC50 entry in data set [3] is “Not Active”. The CC50 at 24 h in data set [1] is above 191 µM. The Activity in data set [2] is above 192.3 µM.
